Measurements: the EternaBench riboswitch data

Assays:
[1] = test system: MS2 coat protein; assay: apparent Kd, MS2 coat protein; higher = weaker binding; RNA-MaP array; tryptophan 2.4 mM where present
Procedure, shortened: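 Two titrations, one without ligand and one with constant ligand, were run with SNAP-549-labelled MS2 coat protein from 0.7 or 1.5 nM, doubling to 3 µM. The targets were designs transcribed by stalled E. coli RNA polymerase on Illumina sequencing-chip clusters, in 100 mM Tris-HCl pH 7.5, 80 mM KCl, 4 mM MgCl2, BSA, DTT, yeast tRNA and Tween-20. The apparent Kd is the median of filtered per-cluster binding-curve fits, with green signal normalised to red-channel RNA signal and control-cluster median Fmax.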

[2] = test system: MS2 coat protein; assay: apparent Kd, MS2 coat protein; higher = weaker binding; RNA-MaP array; conditions: designed as: ON switch for flavin mononucleotide
Procedure, shortened: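 For each design, the apparent Kd is the median of binding-curve fits across its clusters. Designs measured on fewer than 10 clusters were dropped. The RNAs were transcribed from sequenced DNA templates on an Illumina sequencing chip and incubated at room temperature, with or without input ligand, with fluorescently labeled MS2 coat protein at 1.5 nM to 3 μM.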

[3] = designed as: OFF switch for tryptophan, no ligand
[4] = ligand present: tryptophan, designed as: OFF switch for tryptophan
[5] = designed as: ON switch for tryptophan, no ligand
[6] = ligand present: tryptophan, designed as: ON switch for tryptophan
[7] = ligand present: flavin mononucleotide

| Sequence | apparent Kd [1, 3] | apparent Kd [1, 4] | apparent Kd [1, 5] | apparent Kd [1, 6] | other results |
| --- | --- | --- | --- | --- | --- |
| GGUGUAAUUGACUCUUUGUUUUAUUUGUAACGAGGACCGGUACGGCCGCCACUCGAUAUUCACAUGAGGAUCACCCAUGUUAGCU | 20.1 nM | 20.4 nM |  |  |  |
| GGUUACUCUACGGCCGCCACUGAAAAGUAAAUAUUAAUGUACAUGACAUGAGGAUCACCCAUGUACAGGACCGGGUAGUGUAACC |  |  | 84.2 nM | 21.5 nM |  |
| GGGACAUGAGGAUCACCCAUGUACCGGUCCCGAGGACCGGUACGGCCGCCACUCGAUGACCUCAUAGUCUGCCUGAGCAGCAGAC |  |  | 41.3 nM | 119 nM |  |
| GUGCCGCAUUCACAUGAGGAUCACCCAUGUCGAGGACCGGUACGGCCGCCACUCGACGUGCUUACAGGUCCUUUAAGGCCCAAUA | 92.8 nM | 43.8 nM |  |  |  |
| AGAUUCGACACGGCCGCCACUUGUGGUGGAUUAUCCUGUGUCGAACAUGAGGAUCACCCAUGUACAAGGACCGGGUGUUGAGUCU | 136 nM | 73.9 nM |  |  |  |
| ACUUCGCAUAGGAAAACUAUGUGAAGAAAUCGAGGACCGGUACGGCCGCCACUCGUCCUCAACAUGAGGAUCACCCAUGUAAUAA | 20.1 nM | 37.8 nM |  |  |  |
| UAAACUACACAUGAGGAUCACCCAUGUGGCCGAGGACCGGUACGGCCGCCACUCGUGUGUUAAUAAAAGAACUGCAAGGUUCUUC |  |  | 174 nM | 73.1 nM |  |
| UCGUGCAGAGCGGCCGCCACUGUAUUGCGUGCGGAUGACGGAACAUGAGGAUCACCCAUGUUGUUUAGGACCGGGCUUGCCACCA | 12.7 nM | 13.9 nM |  |  |  |
| AGGUACGGAAUCCUCAUGUAGUCGUACCAACGAGGACCGGUACGGCCGCCACUCGAAUAAACAUGAGGAUCACCCAUGUAAUAAU |  |  | 34.4 nM | 19.7 nM |  |
| AAUACCGGUCCUCGAGGGUGAUCCUCAUGACGAGGACCGGUACGGCCGCCACUCGAUAACAUGAGGAUCACCCAUGUAAUCGAGU | 59 nM | 56.4 nM |  |  |  |
| CACAUUUUUAGAAGGGCGGUUUCACUCCUGCGAGGACCGGUACGGCCGCCACUCGACAUGAGGAUCACCCAUGUGGAGAAGUUAG | 20.5 nM | 110 nM |  |  |  |
| GGCACAUAGUCGGCCGCCACUAGAAUAAGAUGGAAUAACAUGAGGAUCACCCAUGUAAAAGGGACUAGGACCGGGACUAUGUGCC | 13.7 nM | 11.9 nM |  |  |  |
| ACAUGAGGAUCACCCAUGUCAUGAGGUUCACGAGGACCGGUACGGCCGCCACUCGACAUGAGGGUCACCCAUGUGAGGAACACCC |  |  | 305 nM | 97 nM |  |
| GGAGUAGGAAACUAUUCCAAUCCUCGUGAACGAGGACCGGUACGGCCGCCACUCGAUAAAUAAAUACAUGAGGAUCACCCAUGUU | 68.8 nM | 118 nM |  |  |  |
| GGUAACUCUACGGCCGCCACUGAACAUGAGGAUCACCCAUGUAAUGUUCAGAUUUUUUUUUUUUACAGGACCGGGUAGUGUUACC |  |  | 178 nM | 118 nM |  |
| UAGUUGUAGUCGGCCGCCACUGUGAGCAUGGUUAACAUGAGGAUCACCCAUGUCCCGUACUAUAACAGGACCGGGACGUAGUUGC |  |  | 48.1 nM | 22.9 nM |  |
| ACAUGAGGAUCACCCAUGUGUGUAAAUCCUCGAGGACCGGUACGGCCGCCACUCGAUUGAGUGUAAGUUGAAUGUAACAUUCAAC |  |  | 96.2 nM | 30.1 nM |  |
| UUACACAUCUCGGCCGCCACUGGCUUCAAAAUAAUGUGUACAUGAGGAUCACCCAUGUCCGAGCUCAGGACCGGGAGCAAAGAAG |  |  | 26.7 nM | 27.1 nM |  |
| GGUAUGUAUUCGGAAACGAAUGCAUACCAACGAGGACCGGUACGGCCGCCACUCGGGCCGUGAUCACAUGAGGAUCACCCAUGUA | 40.2 nM | 92.7 nM |  |  |  |
| CCAAUAUCUAUAGGAUAUCAAUGACCAAACUGAACAUGAGGAUCACCCAUGUAGUGAGUGACUUAUGAGAAGGAUAGACGUACC |  |  |  |  | apparent Kd ([2]; no ligand): 104 nM; apparent Kd [2, 7]: 22.9 nM |
| CCUAACCACAAGAAGGAUGAGAUGCGGCAUUUCAUAGGAUAUUGAUCACAUGAGGAUCACCCAUGUUGCCGUAAGGCGCUAGUC |  |  |  |  | apparent Kd ([2]; no ligand): 321 nM; apparent Kd [2, 7]: 136 nM |
| CACGAGAACACUCAGGAUAUGACAAACAAGACAUGAGGAUCACCCAUGUGAAAUUACGGGUGCAAACAGAAGGGAGAAACUUACAC |  |  |  |  | apparent Kd ([2]; no ligand): 48.6 nM; apparent Kd [2, 7]: 47.5 nM |
